Reference: ChEMBL document CHEMBL2021876, “New pyridobenzoxazepine derivatives derived from 5-(4-methylpiperazin-1-yl)-8-chloro-pyrido[2,3-b][1,5]benzoxazepine (JL13): chemical synthesis and pharmacological evaluation” (J Med Chem, 2012)

What was measured:
[1] = In vivo displacement of [3H]Nemonapride from dopamine D4 receptor in Sprague-Dawley rat medial-prefrontal cortex at 13.75 mg/kg, ip qd for 28 days by autoradiography relative to control; assay type: functional; conditions: route intraperitoneal
Caudate-putamen [2] = assay: In vivo displacement of [3H]Nemonapride from dopamine D4 receptor in Sprague-Dawley rat lateral part of caudate putamen at 13.75 mg/kg, ip qd for 28 days by autoradiography relative to control; assay type: functional; conditions: route intraperitoneal
[3] = In vivo displacement of [3H]Nemonapride from dopamine D4 receptor in Sprague-Dawley rat entorhinal cortex at 13.75 mg/kg, ip qd for 28 days by autoradiography relative to control; assay type: functional; conditions: route intraperitoneal
[4] = molecular target: Serotonin 1a (5-HT1a) receptor/Adrenergic receptor alpha-1 (Rattus norvegicus) (UniProt P15823+P23944+P43140+P19327); assay: In vivo displacement of [3H]8-OH-DPAT from 5HT1A receptor in Sprague-Dawley rat entorhinal cortex at 13.75 mg/kg, ip qd for 28 days by autoradiography relative to control; assay type: functional, organism-based; parameters: dose 13.75 mg/kg
Summary of the method: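 Male Sprague-Dawley rats (200−225 g, N = 8/group) dosed ip once daily for 28 days, vehicle controls, decapitated; 10 μm frozen coronal sections. Preincubation 1 h RT in 50 mM Tris-HCl pH 7.6, 0.1% ascorbic acid, 4 mM CaCl2, 10 μM pargyline; then 1 h RT with 2.0 nM [3H]8-OH-DPAT. Nonspecific: 1 μM 5-HT. Saturating conditions; binding in fmol/mg tissue, % of control, mean ± SEM.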

[5] = In vivo displacement of [3H]Ketanserin from 5HT2A receptor in Sprague-Dawley rat dorsolateral frontal cortex at 13.75 mg/kg, ip qd for 28 days by autoradiography relative to control; assay type: functional; conditions: route intraperitoneal
Summary of the method: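 Rats (male Sprague-Dawley, N = 8/group) given daily ip injections for 28 days versus vehicle. Brain sections preincubated 1 h RT in 50 mM Tris-HCl pH 7.7, then 1 h RT with 3.0 nM [3H]ketanserin plus 1 μM prazosin and 100 nM tetrabenazine. Nonspecific: 1 μM methysergide. Washes 2 × 30 min ice-cold. Readout fmol/mg tissue as % of control, mean ± SEM.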

[6] = In vivo displacement of [3H]SCH-23390 from dopamine D1 receptor in Sprague-Dawley rat entorhinal cortex at 13.75 mg/kg, ip qd for 28 days by autoradiography relative to control; assay type: functional; conditions: route intraperitoneal
Summary of the method: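 Forebrain sections from male Sprague-Dawley rats (N = 8/group) after 28 days of daily ip injections versus vehicle. Incubation 1 h RT in 50 mM Tris-HCl pH 7.4, 120 mM NaCl, 5 mM KCl, 2 mM CaCl2, 1 mM MgCl2 with 1 nM [3H]SCH-23390 and 100 nM ketanserin. Nonspecific: 1 μM cis-flupenthixol. Saturating conditions; fmol/mg tissue, % of control.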

[7] = molecular target: D(2) dopamine receptor (Rattus norvegicus) (UniProt P61169); assay: In vivo displacement of [3H]Nemonapride from dopamine D2 receptor in Sprague-Dawley rat dorsolateral frontal cortex at 13.75 mg/kg, ip qd for 28 days by autoradiography relative to control; assay type: functional, organism-based; parameters: dose 13.75 mg/kg
Summary of the method: (§1)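 Male Sprague-Dawley rats, N = 8/group, daily ip dosing for 28 days with vehicle controls; cryostat sections (10 μm) preincubated 1 h RT. Incubation 1 h RT in 50 mM Tris-HCl pH 7.4, 120 mM NaCl, 5 mM KCl, 2 mM CaCl2, 1 mM MgCl2 with 1 nM [3H]nemonapride, 0.5 μM DTG, 0.1 μM pindolol. Nonspecific: 10 μM S(−)-sulpiride. Values fmol/mg tissue, % of control.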

Caudate-putamen [8] = assay: In vivo displacement of [3H]Nemonapride from dopamine D2 receptor in Sprague-Dawley rat lateral of caudate putamen at 13.75 mg/kg, ip qd for 28 days by autoradiography relative to control; assay type: functional; conditions: route intraperitoneal; summary of the method: as §1

D(2) dopamine receptor (Rattus norvegicus), sequence (P61169 whole entry): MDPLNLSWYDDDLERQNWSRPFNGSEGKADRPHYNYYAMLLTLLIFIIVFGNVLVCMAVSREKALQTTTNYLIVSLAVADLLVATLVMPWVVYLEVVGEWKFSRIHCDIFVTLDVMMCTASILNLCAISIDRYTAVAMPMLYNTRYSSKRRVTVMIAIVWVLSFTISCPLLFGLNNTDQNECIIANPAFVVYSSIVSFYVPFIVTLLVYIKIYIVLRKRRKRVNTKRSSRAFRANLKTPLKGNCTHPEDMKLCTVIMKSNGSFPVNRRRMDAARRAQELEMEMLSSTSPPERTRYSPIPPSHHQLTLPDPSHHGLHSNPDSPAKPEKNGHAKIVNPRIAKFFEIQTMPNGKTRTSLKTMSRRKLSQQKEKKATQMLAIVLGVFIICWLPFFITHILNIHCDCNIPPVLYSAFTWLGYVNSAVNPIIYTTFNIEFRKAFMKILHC

## Clc1ccc2c(c1)N=C(N1CCNCC1)c1cccnc1O2
[1]
  inhibition in vivo at 13.75 mg/kg: 110%
Caudate-putamen [2]
  inhibition in vivo at 13.75 mg/kg: 152%
[3]
  inhibition in vivo at 13.75 mg/kg: 103%
[4]
  inhibition: 103%
[5]
  inhibition in vivo at 13.75 mg/kg: 53%
[6]
  inhibition in vivo at 13.75 mg/kg: 96%
[7]
  inhibition: 103%
Caudate-putamen [8]
  inhibition in vivo at 13.75 mg/kg: 98%
